Each block holds one compound with its values, some of them ahead of it. Activity calls are given as the source filed them. No cut-off for these calls is given here.
What was measured:
[1] = molecular target: T1, Glucocorticoid receptor (Rattus norvegicus) (UniProt P06536); test: In vivo glucocorticoid profile, depression of adrenal weight in rat at 50 mg/kg peroral dose; format: functional, organism-based; parameters: dose 50 mg/kg
T1 sequence (whole entry): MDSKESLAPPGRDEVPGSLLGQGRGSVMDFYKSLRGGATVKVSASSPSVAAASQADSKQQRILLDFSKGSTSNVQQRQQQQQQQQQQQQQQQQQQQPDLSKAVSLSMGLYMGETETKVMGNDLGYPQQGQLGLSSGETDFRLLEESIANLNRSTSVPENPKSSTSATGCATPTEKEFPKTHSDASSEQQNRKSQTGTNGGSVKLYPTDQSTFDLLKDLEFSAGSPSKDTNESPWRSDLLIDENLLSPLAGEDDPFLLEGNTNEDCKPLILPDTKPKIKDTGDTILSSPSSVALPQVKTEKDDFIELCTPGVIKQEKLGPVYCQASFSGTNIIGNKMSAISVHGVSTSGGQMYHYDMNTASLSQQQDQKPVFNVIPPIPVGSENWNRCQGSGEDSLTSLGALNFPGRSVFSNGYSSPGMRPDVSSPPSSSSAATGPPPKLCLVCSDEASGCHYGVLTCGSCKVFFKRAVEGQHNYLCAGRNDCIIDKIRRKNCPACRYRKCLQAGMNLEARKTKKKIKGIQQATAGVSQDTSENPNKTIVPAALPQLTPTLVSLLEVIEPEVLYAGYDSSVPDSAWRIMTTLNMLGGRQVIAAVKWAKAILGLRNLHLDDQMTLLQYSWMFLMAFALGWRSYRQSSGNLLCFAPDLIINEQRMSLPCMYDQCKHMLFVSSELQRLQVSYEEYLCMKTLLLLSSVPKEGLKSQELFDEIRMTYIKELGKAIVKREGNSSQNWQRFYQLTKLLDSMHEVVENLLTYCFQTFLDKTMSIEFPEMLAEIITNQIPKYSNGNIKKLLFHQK
Procedure, shortened: (§1)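 Two-week oral glucocorticoid profile in rats. Thymus weight, adrenal weight and body weight gain are each expressed as % change from control.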

[2] = molecular target: T1, Glucocorticoid receptor (Rattus norvegicus); test: In vivo antiinflammatory activity in the rat, alpha-tocopherol filled pouch 48 mg/kg peroral dose; IA = inactive; format: functional, organism-based; parameters: dose 48 mg/kg
[3] = molecular target: T1, Glucocorticoid receptor (Rattus norvegicus); test: In vivo glucocorticoid profile, depression of body weight gain without altered food consumption in rat at 50 mg/kg peroral dose; format: functional, organism-based; parameters: dose 50 mg/kg; procedure, shortened: as §1
[4] = molecular target: T1, Glucocorticoid receptor (Rattus norvegicus); test: In vivo glucocorticoid profile, depression of thymus weight in rat at 50 mg/kg peroral dose; format: functional, organism-based; parameters: dose 50 mg/kg; procedure, shortened: as §1
[5] = molecular target: T1, Glucocorticoid receptor (Rattus norvegicus); test: In vivo glucocorticoid profile, depression of adrenal weight in rat at 100 mg/kg peroral dose; format: functional, organism-based; parameters: dose 100 mg/kg
Procedure, shortened: (§2)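 Two-week oral dosing test in rats. At the end, thymus weight, adrenal weight and body weight gain are recorded and expressed as % change from control.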

[6] = molecular target: T1, Glucocorticoid receptor (Rattus norvegicus); test: In vivo glucocorticoid profile, depression of adrenal weight in rat at 25 mg/kg peroral dose; format: functional, organism-based; parameters: dose 25 mg/kg; procedure, shortened: as §1
[7] = molecular target: T1, Glucocorticoid receptor (Rattus norvegicus); test: In vivo antiinflammatory activity in the rat, alpha-tocopherol filled pouch 25 mg/kg peroral dose; IA = inactive; format: functional, organism-based; parameters: dose 25 mg/kg
Procedure, shortened: (§3)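 Rats receive an air-filled pouch injected with 0.5 mL DL-α-tocopherol. Oral doses are given daily for 7 days, starting on the day of pouch formation, as suspensions in 1% gum tragacanth. ED50 is in mg/kg po.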

[8] = molecular target: T1, Glucocorticoid receptor (Rattus norvegicus); test: In vivo glucocorticoid profile, depression of thymus weight in rat at 25 mg/kg peroral dose; format: functional, organism-based; parameters: dose 25 mg/kg; procedure, shortened: as §1
[9] = molecular target: T1, Glucocorticoid receptor (Rattus norvegicus); test: In vivo glucocorticoid profile, depression of thymus weight in rat at 100 mg/kg peroral dose; format: functional, organism-based; parameters: dose 100 mg/kg; procedure, shortened: as §1
[10] = molecular target: T1, Glucocorticoid receptor (Rattus norvegicus); test: In vivo glucocorticoid profile, depression of body weight gain without altered food consumption in rat at 25 mg/kg peroral dose; format: functional, organism-based; parameters: dose 25 mg/kg; procedure, shortened: as §1
[11] = molecular target: T1, Glucocorticoid receptor (Rattus norvegicus); test: In vivo glucocorticoid profile, depression of adrenal weight in rat at 0.2 mg/kg peroral dose; format: functional, organism-based; parameters: dose 0.2 mg/kg; procedure, shortened: as §1
[12] = molecular target: T1, Glucocorticoid receptor (Rattus norvegicus); test: In vivo glucocorticoid profile, depression of adrenal weight in rat at 1 mg/kg peroral dose; format: functional, organism-based; parameters: dose 1 mg/kg; procedure, shortened: as §2
[13] = molecular target: T1, Glucocorticoid receptor (Rattus norvegicus); test: In vivo glucocorticoid profile, depression of adrenal weight in rat at 5 mg/kg peroral dose; format: functional, organism-based; parameters: dose 5 mg/kg; procedure, shortened: as §1
[14] = molecular target: T1, Glucocorticoid receptor (Rattus norvegicus); test: In vivo glucocorticoid profile, depression of thymus weight in rat at 0.2 mg/kg peroral dose; format: functional, organism-based; parameters: dose 0.2 mg/kg; procedure, shortened: as §1
[15] = molecular target: T1, Glucocorticoid receptor (Rattus norvegicus); test: In vivo glucocorticoid profile, depression of thymus weight in rat at 1 mg/kg peroral dose; format: functional, organism-based; parameters: dose 1 mg/kg; procedure, shortened: as §2
[16] = molecular target: T1, Glucocorticoid receptor (Rattus norvegicus); test: In vivo glucocorticoid profile, depression of body weight gain without altered food consumption in rat at 0.2 mg/kg peroral dose; format: functional, organism-based; parameters: dose 0.2 mg/kg; procedure, shortened: as §1
[17] = molecular target: T1, Glucocorticoid receptor (Rattus norvegicus); test: (§4) In vivo glucocorticoid profile, depression of body weight gain without altered food consumption in rat at 5 mg/kg peroral dose; format: functional, organism-based; parameters: dose 5 mg/kg; procedure, shortened: as §1
[18] = molecular target: T1, Glucocorticoid receptor (Rattus norvegicus); test: In vivo glucocorticoid profile, depression of thymus weight in rat at 5 mg/kg peroral dose; format: functional, organism-based; parameters: dose 5 mg/kg; procedure, shortened: as §1
[19] = molecular target: T1, Glucocorticoid receptor (Rattus norvegicus); test: In vivo anti-inflammatory activity in the rat, alpha-tocopherol filled pouch peroral dose; format: functional, organism-based; procedure, shortened: as §3
[20] = molecular target: T1, Glucocorticoid receptor (Rattus norvegicus); test: In vivo glucocorticoid profile, depression of body weight gain without altered food consumption in rat at 1 mg/kg peroral dose; format: functional, organism-based; parameters: dose 1 mg/kg; procedure, shortened: as §2
[21] = molecular target: T1, Glucocorticoid receptor (Rattus norvegicus); test: In vivo antiinflammatory activity in the rat, alpha-tocopherol filled pouch 70 mg/kg peroral dose; IA = inactive; format: functional, organism-based; parameters: dose 70 mg/kg
[22] = molecular target: T1, Glucocorticoid receptor (Rattus norvegicus); test: Relative binding affinity (RBA) for glucocorticoid receptor from rat liver cytosol by displacement of [3H]-RU-28,362
Procedure, shortened: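 Competitive binding to glucocorticoid receptor in liver cytosol from adrenalectomized rats, with [3H]RU28362 as ligand. RBA is derived from the concentrations of dexamethasone and of competitor giving 50% binding inhibition. A value of zero means binding was too low to measure.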

[23] = molecular target: T1, Glucocorticoid receptor (Rattus norvegicus); test: as §4; format: functional, organism-based; parameters: dose 5 mg/kg; procedure, shortened: as §2; remark: listed apart in the source

Structure (SMILES): C=CCN1C(=O)N(CC=C)C(=O)C2(CC=C3[C@H](CCC4=Cc5c(cnn5-c5ccc(F)cc5)C[C@@]43C)O2)C1=O
Change [1]: -37%
ED50 [2]: inactive
Weight gain [3]: -58
Change [4]: -34%

Structure (SMILES): C#C[C@]1(O)CCC2[C@@H]3CCC4=Cc5c(cnn5-c5ccc(F)cc5)C[C@]4(C)C3=CC[C@@]21C (some centres undefined)
Change [12]: -35%
Change [13]: -60%
Change [15]: -41%
Weight gain [17]: -145
Change [18]: -76%
Weight gain [20]: 0

Structure (SMILES): COC(=O)CN1C(=O)N(CC(=O)OC)C(=O)C2(CC=C3[C@H](CCC4=Cc5c(cnn5-c5ccc(F)cc5)C[C@@]43C)O2)C1=O
Change [6]: 0%
Change [8]: 0%
ED50 [21]: inactive
Weight gain [10]: 0

Structure (SMILES): C[C@]12CCC(=O)C=C1CC[C@@H]1[C@@H]2[C@@H](O)C[C@@]2(C)[C@H]1CC[C@]2(O)C(=O)CO
ED50 [19]: 18 mg/kg

Structure (SMILES): CC(=O)C1CC=C2[C@H](CCC3=Cc4c(cnn4-c4ccc(F)cc4)C[C@@]32C)C1C(C)=O (some centres undefined)
Change [13]: -40%
Weight gain [23]: -80

Now from value to compound:

Change [5]: -45%
Change [6]: 0%
ED50 [7]: inactive
Change [8]: -34%
Change [9]: -34%
Weight gain [10]: 0
Structure (SMILES): CCN1C(=O)N(CC)C(=O)C2(CC=C3[C@H](CCC4=Cc5c(cnn5-c5ccc(F)cc5)C[C@@]43C)O2)C1=O

Change [11]: -25%
Change [12]: -57%
Change [13]: -63%
Change [14]: -28%
Change [15]: -71%
Weight gain [16]: -55
Weight gain [17]: -236
Change [18]: -83%
ED50 [19]: 2 mg/kg
Weight gain [20]: -127
Structure (SMILES): CN1C(=O)N(C)C(=O)C2(CC=C3[C@H](CCC4=Cc5c(cnn5-c5ccc(F)cc5)C[C@@]43C)O2)C1=O (stereo in doubt; 12a)

RBA [22]: 0.72%
Structure (SMILES): CN1C(=O)N(C)C(=O)C2(CC=C3[C@H](CCC4=Cc5c(cnn5-c5ccncc5)C[C@@]43C)O2)C1=O

RBA [22]: 0%
Structure (SMILES): CN1C(=O)N(C)C(=O)C2(CC=C3[C@H](CC[C@H]4Cc5c(cnn5-c5ccncc5)C[C@]34C)O2)C1=O

Change [1]: 0%
ED50 [7]: inactive
Weight gain [3]: 0
Change [4]: 0%
Structure (SMILES): CCCN1C(=O)N(CCC)C(=O)C2(CC=C3[C@H](CCC4=Cc5c(cnn5-c5ccc(F)cc5)C[C@@]43C)O2)C1=O
